Data as given in ChEMBL document CHEMBL5338802, “To Fold or Not to Fold: Diastereomeric Optimization of an α-Helical Antimicrobial Peptide” (J Med Chem, 2023).
In brackets after ≈: the same amount, converted by molar mass. Activity calls are given as the source filed them. No cut-off for these calls is given here. Non-standard residues stand in square brackets, D forms with d. Residues, ends and D or L forms follow the SMILES beside them.

How the values were obtained:
Burkholderia cenocepacia = assay: Antimicrobial activity against multidrug-resistant Burkholderia cenocepacia assessed as microbial growth inhibition incubated for 16 to 20 hrs by broth microdilution method; type: functional; conditions: time 16-20 hrs
Method in brief: (§1)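 Broth microdilution in Mueller–Hinton broth pH 7.4. Peptides serially diluted 1/2 from 2 mg/mL water stocks over 0.5–64 μg/mL. Overnight LB colony culture diluted to OD600 0.022; roughly 5 × 10^5 CFU final inoculum. Static incubation at 37 °C for 16–20 h, then MTT added at room temperature. MIC is the lowest concentration with no visible growth, read by eye. Two independent duplicates.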

Pseudomonas aeruginosa [1] = assay: Antimicrobial activity against Pseudomonas aeruginosa PAO1 assessed as bacterial killing at 8 ug/ml measured after 1 hr by time-kill assay; type: functional, organism-based; conditions: dose 8.0 µg/ml
Method in brief: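 P. aeruginosa PAO1 from an overnight LB culture was diluted to 2 × 10^6 CFU/mL in MH, pH 7.4, then mixed 1:1 with peptide in MH and incubated at 37 °C with shaking at 180 rpm. Survivors were counted by plating 10-fold dilutions on LB agar at 0–6 h (37 °C, 10 h). Done in triplicate.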

Erythrocyte = assay: Hemolytic activity in human RBC incubated for 4 hrs by visual analysis; type: toxicity, cell-based
Acinetobacter baumannii = assay: Antimicrobial growth against Acinetobacter baumannii ATCC 19606 assessed as microbial growth inhibition incubated for 16 to 20 hrs by broth microdilution method; type: functional; conditions: time 16-20 hrs
Method in brief: (§2)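 Broth microdilution in MH broth, pH 7.4. An overnight LB colony culture (37 °C, 180 rpm) was diluted to OD600 0.022, giving about 5 × 10^5 CFU per well. MTT was then added, and MIC was read by eye as the lowest concentration without visible growth. Two independent duplicates were run.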

Klebsiella pneumoniae = assay: Antimicrobial activity against Klebsiella pneumoniae NCTC418 assessed as microbial growth inhibition incubated for 16 to 20 hrs by broth microdilution method; type: functional; conditions: time 16-20 hrs
Method in brief: as §1, with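 “7.4.” for “7.4. Peptides serially diluted 1/2 from 2 mg/mL water stocks over 0.5–64 μg/mL.”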

Staphylococcus aureus = assay: Antimicrobial activity against methicillin-resistant Staphylococcus aureus COL assessed as microbial growth inhibition incubated for 16 to 20 hrs by MTT assay; type: functional; conditions: time 16-20 hrs
Method in brief: as §1, with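 “7.4.” for “7.4. Peptides serially diluted 1/2 from 2 mg/mL water stocks over 0.5–64 μg/mL.”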

Pseudomonas aeruginosa [2] = assay: Antimicrobial activity against Pseudomonas aeruginosa PAO1 assessed as microbial growth inhibition incubated for 16 to 20 hrs by broth microdilution method; type: functional; conditions: time 16-20 hrs; method in brief: as §2
[3] = Induction of membrane disruption in eukaryotic inner membrane mimic EYPC vesicles assessed as carboxyfluorescein leakage at 10 ug/ml measured after 240 secs by fluorescence based assay; type: cell membranes; conditions: dose 10.0 µg/ml, time 240.0 sec
Escherichia coli = assay: Antimicrobial activity against Escherichia coli W3110 assessed as microbial growth inhibition incubated for 16 to 20 hrs by broth microdilution method; type: functional; conditions: time 16-20 hrs; method in brief: as §2
Cell membrane = assay: Induction of membrane disruption in bacterial membrane mimic EYPG vesicles assessed as carboxyfluorescein leakage at 10 ug/ml measured after 240 secs by fluorescence based assay; type: subcellular; conditions: dose 10.0 µg/ml, time 240.0 sec
HEK293 = assay: Cytotoxicity against HEK293 cells assessed as reduction in cell viability at 0 to 200 uM incubated for 24 hrs by Alamar blue assay; type: toxicity, cell-based; conditions: human, hek293, 24 h, dose 0-200 µM
Method in brief: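 HEK293 cells were kept in DMEM with 10% FBS and penicillin/streptomycin, seeded at 4000 cells/well the day before, then exposed to peptide at 0–200 μM for 24 h at 37 °C, 5% CO2. Viability was read with 10% AlamarBlue for 3–5 h (ex 560/em 590 nm), normalized to untreated cells.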

[4] = Proteolytic stability in human serum assessed as drug degradation at 200 uM incubated for 10 mins by RP-HPLC analysis; type: ADME, cell-free

| Compound | MIC (Burkholderia cenocepacia) [µg/mL] | MHC (Erythrocyte) [µg/mL] | MIC (Klebsiella pneumoniae) [µg/mL] | MIC (Staphylococcus aureus) [µg/mL] | MIC (Pseudomonas aeruginosa [2]) [µg/mL] | other results |
| --- | --- | --- | --- | --- | --- | --- |
| CC(C)C[C@H](NC(=O)[C@H](CC(C)C)NC(=O)[C@H](CCCCN)NC(=O)[C@H](CC(C)C)NC(=O)[C@H](CC(C)C)NC(=O)[C@@H](CCCCN)NC(=O)[C@H](N)CCCCN)C(=O)N[C@@H](CCCCN)C(=O)N[C@@H](CC(C)C)C(=O)N[C@@H](CC(C)C)C(=O)N[C@H](CC(C)C)C(N)=O | > 64 | 125 | – | – | – | Activity (Pseudomonas aeruginosa [1]): Active |
| CC(C)C[C@H](NC(=O)[C@H](CC(C)C)NC(=O)[C@H](CC(C)C)NC(=O)[C@@H](CCCCN)NC(=O)[C@H](CC(C)C)NC(=O)[C@H](CC(C)C)NC(=O)[C@@H](CCCCN)NC(=O)[C@H](CC(C)C)NC(=O)[C@H](CC(C)C)NC(=O)[C@@H](CCCCN)NC(=O)[C@@H](CCCCN)NC(=O)[C@H](CC(C)C)NC(=O)[C@H](CC(C)C)NC(=O)[C@H](CC(C)C)NC(=O)[C@@H](CCCCN)NC(=O)[C@H](CC(C)C)NC(=O)[C@H](CC(C)C)NC(=O)[C@@H](CCCCN)NC(=O)[C@H](CC(C)C)NC(=O)[C@H](CC(C)C)NC(=O)[C@@H](CCCCN)NC(=O)[C@H](N)CCCCN)C(N)=O (H-[dK][dK]LL[dK]LL[dK]LLL[dK][dK]LL[dK]LL[dK]LLL-NH2) | – | < 15.6 | > 64 | > 64 | > 64 | MIC (Acinetobacter baumannii): > 64 µg/mL |
| CC[C@H](C)[C@H](NC(=O)[C@@H](NC(=O)[C@@H](NC(=O)[C@@H](CCCNC(=N)N)NC(=O)[C@@H](NC(=O)[C@@H](NC(=O)[C@@H](CCCNC(=N)N)NC(=O)[C@@H](NC(=O)[C@@H](NC(=O)[C@@H](CCCNC(=N)N)NC(=O)[C@H](N)CCCNC(=N)N)[C@@H](C)CC)[C@@H](C)CC)[C@@H](C)CC)[C@@H](C)CC)[C@@H](C)CC)[C@@H](C)CC)C(N)=O (H-[dR][dR]II[dR]II[dR]III-NH2) | – | 250 | 32 (≈ 22.3 µM) | 8 (≈ 5.58 µM) | 4 (≈ 2.79 µM) | Activity [3]: 8%; MIC (Escherichia coli): 8 µg/mL (≈ 5.58 µM); Activity (Cell membrane): 98%; MIC (Acinetobacter baumannii): 8 µg/mL (≈ 5.58 µM) |
| CC(C)C[C@H](NC(=O)[C@H](CC(C)C)NC(=O)[C@H](CC(C)C)NC(=O)[C@H](CCCCN)NC(=O)[C@H](CC(C)C)NC(=O)[C@H](CC(C)C)NC(=O)[C@H](CCCCN)NC(=O)[C@H](CC(C)C)NC(=O)[C@H](CC(C)C)NC(=O)[C@H](CCCCN)NC(=O)[C@@H](N)CCCCN)C(N)=O | – | 125 | – | – | – | Activity (HEK293): Non-Toxic |
| CC[C@H](C)[C@H](NC(=O)[C@@H](NC(=O)[C@@H](NC(=O)[C@@H](CCCCN)NC(=O)[C@@H](NC(=O)[C@@H](NC(=O)[C@@H](CCCCN)NC(=O)[C@@H](NC(=O)[C@@H](NC(=O)[C@@H](CCCCN)NC(=O)[C@H](N)CCCCN)[C@@H](C)CC)[C@@H](C)CC)[C@@H](C)CC)[C@@H](C)CC)[C@@H](C)CC)[C@@H](C)CC)C(N)=O (H-[dK][dK]II[dK]II[dK]III-NH2) | – | 125 | > 64 | > 64 | – | – |
| H-KKLLKLLKLLLKKLLKLLKLLL-NH2 | – | < 15.6 | > 64 | > 64 | > 64 | MIC (Escherichia coli): > 64 µg/mL; MIC (Acinetobacter baumannii): > 64 µg/mL |
| CC(C)C[C@H](NC(=O)[C@H](CC(C)C)NC(=O)[C@H](CC(C)C)NC(=O)[C@H](CCCCN)NC(=O)[C@H](CC(C)C)NC(=O)[C@H](CC(C)C)NC(=O)[C@H](CCCCN)NC(=O)[C@@H](CC(C)C)NC(=O)[C@@H](CC(C)C)NC(=O)[C@@H](CCCCN)NC(=O)[C@@H](N)CCCCN)C(N)=O | > 64 | < 15.6 | – | – | – | – |
| CC(C)C[C@H](NC(=O)[C@H](CC(C)C)NC(=O)[C@H](CC(C)C)NC(=O)[C@H](CCCCN)NC(=O)[C@H](CC(C)C)NC(=O)[C@H](CC(C)C)NC(=O)[C@H](CCCCN)NC(=O)[C@@H](CC(C)C)NC(=O)[C@H](CC(C)C)NC(=O)[C@@H](CCCCN)NC(=O)[C@@H](N)CCCCN)C(N)=O | > 64 | < 15.6 | – | – | – | – |
| CC(C)C[C@H](NC(=O)[C@H](CCCCN)NC(=O)[C@H](N)CCCCN)C(=O)N[C@@H](CC(C)C)C(=O)N[C@@H](CCCCN)C(=O)N[C@@H](CC(C)C)C(=O)N[C@@H](CC(C)C)C(=O)N[C@@H](CCCCN)C(=O)N[C@@H](CC(C)C)C(=O)N[C@@H](CC(C)C)C(=O)N[C@H](CC(C)C)C(N)=O | – | 62.5 | – | – | – | Activity (Pseudomonas aeruginosa [1]): Active |
| H-RRIIRIIRIII-NH2 | – | 62.5 | 16 | 16 | 64 | Activity [3]: 39%; MIC (Escherichia coli): 16 µg/mL; Activity (Cell membrane): 99%; MIC (Acinetobacter baumannii): 8 µg/mL |
| H-RRLLRLLRLLL-NH2 | – | 15.6 | – | – | 8 | Activity [3]: 99%; Activity (Cell membrane): 30% |
| CC(C)C[C@@H](NC(=O)[C@@H](CC(C)C)NC(=O)[C@@H](CC(C)C)NC(=O)[C@H](CCCCN)NC(=O)[C@@H](CC(C)C)NC(=O)[C@@H](CC(C)C)NC(=O)[C@H](CCCCN)NC(=O)[C@@H](CC(C)C)NC(=O)[C@@H](CC(C)C)NC(=O)[C@H](CCCCN)NC(=O)[C@@H](N)CCCCN)C(N)=O | – | 250 | – | – | – | Stability [4]: Unstable |
| H-KKIIKIIKIII-NH2 | – | 62.5 | > 64 | > 64 | > 64 | – |
| CC(C)C[C@H](NC(=O)[C@H](CC(C)C)NC(=O)[C@H](CC(C)C)NC(=O)[C@H](CCCCN)NC(=O)[C@H](CC(C)C)NC(=O)[C@H](CC(C)C)NC(=O)[C@H](CCCCN)NC(=O)[C@H](CC(C)C)NC(=O)[C@H](CC(C)C)NC(=O)[C@@H](CCCCN)NC(=O)[C@H](N)CCCCN)C(N)=O | > 64 | < 15.6 | – | – | – | – |
| CC(C)C[C@H](NC(=O)[C@H](CC(C)C)NC(=O)[C@H](CC(C)C)NC(=O)[C@@H](CCCNC(=N)N)NC(=O)[C@H](CC(C)C)NC(=O)[C@H](CC(C)C)NC(=O)[C@@H](CCCNC(=N)N)NC(=O)[C@H](CC(C)C)NC(=O)[C@H](CC(C)C)NC(=O)[C@@H](CCCNC(=N)N)NC(=O)[C@H](N)CCCNC(=N)N)C(N)=O (H-[dR][dR]LL[dR]LL[dR]LLL-NH2) | – | 125 | – | 2 (≈ 1.39 µM) | – | – |
| CC(C)C[C@H](NC(=O)[C@H](CC(C)C)NC(=O)[C@H](CC(C)C)NC(=O)[C@H](CCCCN)NC(=O)[C@H](CC(C)C)NC(=O)[C@H](CC(C)C)NC(=O)[C@H](CCCCN)NC(=O)[C@H](CC(C)C)NC(=O)[C@H](CC(C)C)NC(=O)[C@@H](CCCCN)NC(=O)[C@@H](N)CCCCN)C(N)=O | > 64 | < 15.6 | – | – | – | – |
| CC(C)C[C@H](NC(=O)[C@H](CC(C)C)NC(=O)[C@H](CC(C)C)NC(=O)[C@H](CCCCN)NC(=O)[C@@H](CC(C)C)NC(=O)[C@H](CC(C)C)NC(=O)[C@H](CCCCN)NC(=O)[C@@H](CC(C)C)NC(=O)[C@@H](CC(C)C)NC(=O)[C@@H](CCCCN)NC(=O)[C@@H](N)CCCCN)C(N)=O | > 64 | 62.5 | – | – | – | – |
